# PvdQ inh: blocks Pseudomonas aeruginosa PvdQ acylase activity. AID 488965. 340,000 tested, 0.063% active. purified PvdQ acylase, fluorescence plate reader. inhibition, % at 10 µM; in the data active = inhibition above about 30%, passing the limit was not always enough; inconclusive = no clear call, values can overlap the other calls;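 also: 0% = vehicle neutral wells and 100% = reference inhibitor wells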
# T cruzi inh: T. cruzi replication inhibition. T. cruzi beta-gal in NIH3T3, luminescence, 90 h. inhibition, % (no concentration beside the values). 300,000 tested, 1.4% active. AID 1885;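 active = mean inhibition across valid replicates above about 55%, limit read from the data; inconclusive = mean below that limit but half or more replicates reach it; inactive = mean below it, under half of replicates reach it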;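 also: signal also drops with host cell toxicity which is not excluded here; 0% = plate median of DMSO wells and 100% = zero luminescence signal; higher percent means less beta-gal luminescence so fewer parasites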
#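 Material: NIH/3T3 host cells with β-galactosidase reporter T. cruzi; Input: 5,000 host fibroblasts per well; Medium: DMEM, 2% fetal bovine serum; Compound: 50 nL DMSO compound solution per well; Schedule: 3 h host attachment, then at least 90 h co-culture; Detection: luminescent β-galactosidase signal after 60 min lysis.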
# CaV13 ICDI inh: Primary screen for inhibitors of IQ motif and Ca2+-dependent inactivation inhibitor domain binding in CACNA1D, Förster resonance energy transfer in living cells, …. 340,000 tested, 0.098% active. HEK cells, CFP/YFP FRET ICDI-IQ, plate reader, 10 min; percent FRET-ratio fall versus neutral wells. inhibition, % at 12.3 µM. AID 743397;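 active = mean replicate inhibition of at least 30% and at least 1% of replicates passing that level; inconclusive = only one of the two criteria is met; inactive = neither criterion is met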;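 also: 0% = median of the neutral control wells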
# PfHsp90 yeast 2: growth inhibition of yeast expressing Plasmodium Hsp90; S. cerevisiae expressing PfHsp90, BacTiter-Glo ATP, 48 h; yeast lacking PDR1 and PDR3 efflux regulators; inhibition, % at 9.4 µM; 310,000 tested, 0.32% active; AID 504621;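 active = every replicate shows inhibition above about 80%, whatever the replicate mean, limit read from the data; inconclusive = mean inhibition reaches the set limit but some replicate falls short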;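 also: 0% = DMSO neutral controls and 100% = 20 µM radicicol positive controls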
# Glyco luc inh: blocks N-linked glycosylation in D54 reporter cells | D54 ERlucT glycosylation luciferase reporter, 24 h; percent of 100 nM tunicamycin response | reporter increase, % at 12.5 µM | 360,000 tested, 0.23% active;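 active = mean luciferase reporter signal, scaled so untreated is 0 and the glycosylation-blocking control 100, at or above a set limit in every replicate; inconclusive = mean reaches the limit but not every replicate does; inactive = mean below the limit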;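 also: luciferase carries N-glycosylation sites so blocking glycosylation raises the light; 0% = median of neutral control wells and 100% = median of 100 nM tunicamycin wells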
# HSF1 activator: increases HSF-1 driven luciferase reporter signal; NIH3T3-HGL HSF-1 luciferase reporter, MG132, 8 h; 100% = twice DMSO control signal; 300,000 tested, 1.7% active; activation, % at 9 µM;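 active = mean replicate activation of at least 50% with a set share of replicates each reaching 50%; inconclusive = only one of those two conditions met; inactive = mean below 50% and too few replicates reaching it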;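 also: 0% = median of the neutral control wells and 100% = twice that signal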
# Starred values were filed as active, the others as inactive; u = inconclusive; x = not tested or not shown. An excerpt weighted towards active compounds, which were near 3% of everything screened.
SMILES,PvdQ inh,T cruzi inh,CaV13 ICDI inh,PfHsp90 yeast 2,Glyco luc inh,HSF1 activator
Nc1ccc(-c2nc3cc([N+](=O)[O-])ccc3o2)cc1,-7,-5,-5,-62,-9,58*
Cc1c(C(=O)Nc2cccc(Cl)c2)c2ccccn2c1CCc1ccncc1,1,56*,-5,-2,-6,27
Cc1ccc(SCc2nc3ccccc3[nH]2)cc1,-7,-12,-4,-39,-5,90*
Cc1cc2nc(-c3ccc(Cl)cc3)c(Cc3ccsc3)n2c(C)c1Br,x,x,-5,x,x,x
O=C(Cn1cnc2cc([N+](=O)[O-])ccc2c1=O)Nc1ccc(Br)cc1,5,68*,2,-3,-1,-8
NC(=O)c1ccc(N=Cc2ccc([N+](=O)[O-])s2)cc1,12,x,-5,104*,44*,x
CC(C)c1[nH]nc2c1C(c1ccc(Br)cc1)NC2=O (centres undefined),x,x,-3,x,x,x
C=C(C)CSc1nc2sc3c(c2c(=O)n1-c1ccccc1)CCN(C)C3,-10,55*,-3,6,0,-6
COc1ccc2o/c(=N/NC(=O)c3cccs3)c(C(N)=O)cc2c1,9,-25,-5,6,6,56*
CC(C)C[C@@H]1COc2cc(NCCO)ccc2S(=O)(=O)N1,x,x,-4,x,x,x
O=C(NCCc1c[nH]c2ccccc12)c1cc([N+](=O)[O-])cc([N+](=O)[O-])c1,-3,69*,-34,-6,3,2
S=C(N/N=C/c1ccc(Cl)cc1)N1CCOCC1,-2,14,-4,-3,4,24
Cc1cc(C)n2nc(CC#N)c(C#N)c2n1,-12,-8,-2,4,-1,-3
CCOC(=O)/C(=C\c1ccc(Cl)cc1)c1nc2sc(C)c(C)c2c(=O)[nH]1,16,-2,-6,-46,21,241*
N#C/C(=C/c1ccco1)c1nc2ccccc2s1,41*,-4,-5,18,-4,100*
COc1ccc(-c2csc(NC(=O)c3ccc(OCC(=O)N4CCOCC4)c(OC)c3)n2)cc1,-9,44,-5,-40,-4,-3
N#Cc1cc([N+](=O)[O-])ccc1N1CCCC1,89*,-10,-18,-3,2,30
Cc1cc(C(=O)CCl)c(C)n1Cc1ccco1,-6,80*,-3,x,9,9
CCOC(=O)CNC(c1ccccc1)c1cc(Br)ccc1NC(=O)OCC (centres undefined),-6,26,-2,-2,-3,29
CN(C)C(=O)c1ccc2c(c1[N+](=O)[O-])C(=O)c1ccccc1C2=O,2,13,-6,-31,1,21
COc1ccc(NC(=O)c2cc([N+](=O)[O-])ccc2O)cc1,2,-22,-6,76*,-20,-69
Cc1ccc(C(=O)N2CCC[C@@H]2C(=O)N2CCC[C@@H]2C(=O)NCc2ccccc2)cc1C,x,x,-10,x,x,x
CC(C)c1nnc(SCc2ccc(CSc3nnc(C(C)C)n3N)cc2)n1N,5,-14,-6,-1,-1,80*
COc1ccc(Oc2ccc(/C=C/C(=O)c3ccc(O)cc3)cc2[N+](=O)[O-])cc1,-2,4,-2,-17,-18,77*
CC(C)c1[nH]nc2c1C(c1ccccc1)N(Cc1ccccc1)C2=O (centres undefined),x,x,-5,x,x,x
SMILES,PvdQ inh,T cruzi inh,CaV13 ICDI inh,PfHsp90 yeast 2,Glyco luc inh,HSF1 activator
Cc1cc(C)c2cc(C(=O)N3CCc4ccccc4C3)[nH]c2c1,-10,16,-4,-37,3,14
C[C@@H]1CN([C@H](C)CO)S(=O)(=O)c2ccc(Br)cc2O[C@H]1CN(C)CC1CCOCC1,x,x,-5,x,x,x
COc1ccc(CN(C)CC(O)COC(c2ccc(OC)cc2)c2ccc(OC)cc2)cc1 (centres undefined),-10,7,0,6,-2,9
Cc1ccc(S(=O)(=O)N2[C@H](CC(=O)c3ccc(Cl)c(Cl)c3)OC[C@@H]2C(C)C)cc1,x,x,-6,x,x,x
O=C(OCn1ncc(Br)c(Br)c1=O)c1ccccc1Cl,4,59*,x,90*,-18,-74
Cc1nc2[nH]c(=S)[nH]c2c(=O)[nH]1,-14,x,-6,x,2,x
O=C(Cn1ncc2c1-c1ccccc1OC2)N1CCc2ccccc21,-6,0,-3,-3,-2,-5
CCOc1ccc(Cn2ccnc2)cc1[N+](=O)[O-],-5,17,-3,-3,1,-10
COc1cc(C(=O)NCc2ccc(C)cc2)ccc1OCc1c(C)noc1C,-11,-2,x,-48,2,1
Cc1ccc(NC(=O)c2ccc(Cl)cc2[N+](=O)[O-])nc1,-9,-57,-3,4,31*,5
COc1ccc(CN2CCN(CCCc3ccccc3)CC2)c(OC)c1,x,41,-2,x,x,-19
O=C(COC(=O)/C=C/c1ccc(Br)o1)NCCCN1CCCC1=O,-10,-2,4,7,1,65*
Cc1[nH]c2ccccc2c1/C=N/Nc1nc2ccccc2[nH]1,7,u,-16,1,10,403*
CC(C)(CC(=O)c1ccccc1)CC(=O)c1ccccc1,-16,x,-5,-30,-1,x
CC(C)Oc1cccc(NC(=O)C2(C)CCCN2C(=O)C(C)C)c1 (centres undefined),x,x,-10,x,0,x
Cc1cccc(NC(=O)c2ncn3c2C(=O)N[C@H](C)C3)c1,x,x,-9,x,4,x
Cc1cc(-n2c(SCC(=O)NCCC3=CCCCC3)nc3n[nH]c(C)c3c2=N)ccc1Cl,-4,11,-3,2,59*,34
Nc1cccc(C(=O)O)c1,-23,2,-5,0,0,-15
COCc1cc(CN2CCCC(CNC(=O)c3ccc(F)cc3)C2)ccc1OC (centres undefined),-14,81*,-5,-19,0,6
COC(=O)C1=C(C)N(Cc2ccccc2C(F)(F)F)C(=NCc2ccc3c(c2)OCO3)NC1c1ccccc1 (centres undefined),x,x,-3,x,x,x
O=C(N[C@H](C(=O)N1CCC[C@H]1C(=O)NCc1ccccc1)c1ccccc1)c1ccc(Cl)cc1Cl,x,x,-3,x,x,x
CCN1/C(=C/c2ccc3cc(C)ccc3[n+]2CC)Sc2ccc3sccc3c21,-15,60*,x,101*,-18,23
CCc1nc2c(OCc3ccc(Cl)cc3Cl)cccn2c1N(C)C(C)=O,x,x,-10,x,1,x
CCOC(=O)CNC(=O)CSc1ncnc2c1nnn2-c1ccc(F)cc1,8,-26,x,17,4,95*
COc1ccc(-c2cc(C(=O)OCC(=O)c3c(N)n(C)c(=O)n(C)c3=O)c3ccccc3n2)cc1,4,42,11,x,0,9
Cc1nc(N/C(N)=N/S(=O)(=O)c2ccc([N+](=O)[O-])cc2)nc2ccccc12,1,56*,-3,-16,0,13

# Screening data: PubChem, Broad Institute
